Compounds with a hit are over-represented: about 2.6% of the library has one in this group of screens.
CHT allo act: human CHT allosteric activation. CHT-expressing cells, membrane potential dye, choline EC20; active compounds read high; LV-AA mutant CHT in HEK293 cells. hit rate 0.49% among 310,000. B-score at 10 µM;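 active = initial fluorescence not abnormally high and integrated response B-score, plate-corrected, over 3 SD above library mean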
Target sequence (Q9GZV3 whole entry, looked up): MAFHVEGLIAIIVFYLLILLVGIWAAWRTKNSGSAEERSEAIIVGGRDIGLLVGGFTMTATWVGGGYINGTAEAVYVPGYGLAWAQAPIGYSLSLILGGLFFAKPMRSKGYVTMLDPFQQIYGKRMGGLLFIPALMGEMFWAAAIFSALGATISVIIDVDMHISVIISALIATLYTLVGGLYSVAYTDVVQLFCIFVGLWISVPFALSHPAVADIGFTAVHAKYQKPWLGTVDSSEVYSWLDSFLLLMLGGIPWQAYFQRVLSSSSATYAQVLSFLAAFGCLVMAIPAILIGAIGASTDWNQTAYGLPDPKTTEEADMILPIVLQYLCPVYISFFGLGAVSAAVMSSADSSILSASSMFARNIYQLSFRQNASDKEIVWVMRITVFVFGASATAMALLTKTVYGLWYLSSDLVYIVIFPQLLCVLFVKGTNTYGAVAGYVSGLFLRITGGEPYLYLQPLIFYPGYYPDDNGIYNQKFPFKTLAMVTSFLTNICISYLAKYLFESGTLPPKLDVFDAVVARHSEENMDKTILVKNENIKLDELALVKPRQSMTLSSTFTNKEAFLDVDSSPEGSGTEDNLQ
KCC2 mod: modulators of human KCC2 chloride dependent transport; Q9H2X9; KCC2 cells, thallium flux FluoZin-2 fluorescence; B-score of Tl+ flux slope (higher = more flux/activation; lower = inhibition) at 10 µM; hit rate 2.2% among 190,000; AID 1456;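 active = thallium flux slope and its plate-corrected score both differing from the plate sample mean at a set confidence after two filtering rounds, in either direction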;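 note: slope of fluorescence scaled to starting intensity during 10 to 20 s after thallium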
CHT inh: human CHT choline transport inhibition. Q9GZV3. CHT-expressing cells, membrane potential dye, choline response; active compounds read low. B-score at 10 µM. hit rate 0.86% among 310,000. AID 488975;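 active = B-score over 3 SD under the library average, and starting fluorescence ratio not unusually high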;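 note: choline stimulus applied at its EC90 after an EC20 pre-addition; B-score computed on integrated fluorescence ratio after choline addition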
Rad51 HR inh: Rad51 (human) homologous recombination inhibition. Q06609. hRad51 DNA strand exchange, fluorescence dequenching. inhibition, % at 10 µM. hit rate 0.085% among 200,000;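 active = inhibition above 40% at the single screening dose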;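 note: 0% = DMSO control wells and 100% = blanks with heterologous ssDNA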
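Test system – preformed human Rad51 ssDNA filaments · Reagent – Donor/quencher-labelled 47-bp dsDNA substrate · Incubation – 37 °C 15-min filament assembly, 30-min compound preincubation, 15-min exchange · Signal – FRET fluorescence dequenching, excitation 485 nm, emission 520 nm · Read-out – percent inhibition from fluorescence, normalised to plate control and blank means · Benchmarks – plate control and blank wells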
KCC2 sec1: KCC2 (human) modulation, secondary assay. shares compounds with KCC2 mod. HEK293-KCC2, thallium flux, FluoZin2 fluorescence; active compounds read high. normalised thallium flux (F/F0 slope) at 10 µM. hit rate 15% among 3,700. AID 1713;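 active = thallium flux slope above the same plate's solvent-only control mean plus 3 SD; inconclusive = the two replicate wells disagree; inactive = no significant difference from solvent-only control wells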
KCC2 bumet counter: bumetanide-insensitive thallium flux in KCC2 cells with ouabain, counter-screen | shares compounds with KCC2 mod | HEK293-KCC2 + bumetanide/ouabain, thallium flux FluoZin2; active compounds read high | normalized thallium flux at 10 µM | hit rate 49% among 3,700;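 active = thallium entry rate above the same plate's blocked-transporter control wells by more than 3 SD; inconclusive = the two repeat wells disagree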;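 note: raw slope of fluorescence over initial fluorescence between 10 and 20 s after thallium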
KCC2 secondary2: KCC2 (human) modulation, second secondary assay. shares compounds with KCC2 mod. HEK293-KCC2, thallium flux FluoZin2 fluorescence; actives lie on both sides; F/F0 rise rate, 10–20 s post-thallium. normalized thallium flux at 10 µM. hit rate 23% among 3,700. AID 1715;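 active = thallium flux slope more than 3 SD above or below the plate's solvent-only control mean, mostly below; inconclusive = the two repeat wells disagreed; inactive = no significant shift from solvent-only controls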;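 note: raw slope with 0.1% DMSO as baseline and bumetanide as block control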
HEK293 Tl flux: acts in parental HEK cells, KCC2 counter-screen | HEK293 parental cells, thallium flux FluoZin2, ouabain; baseline-ratio fluorescence slope, 10–20 s after thallium | thallium flux rate (normalised fluorescence) at 10 µM | shares compounds with KCC2 mod | hit rate 46% among 3,700;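 active = thallium flux rate significantly above the same plate's solvent-only control wells, beyond their mean plus 3 SD; inconclusive = the two replicate wells gave conflicting results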
KCC2 retest ouab: modulates human KCC2 on retest with ouabain | shares compounds with KCC2 mod | HEK293-KCC2, thallium flux FluoZin2 fluorescence; bidirectional: low = inhibitor, high = activator | raw Tl+ flux slope (below DMSO = inhibition, above = activation) at 10 µM | hit rate 48% among 3,700 | AID 1717;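 active = thallium flux slope beyond 3 SD from same-plate DMSO control mean in most replicates, usually higher, sometimes lower; inconclusive = repeat tests gave conflicting results; inactive = no significant difference from controls in most replicates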;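 note: slope of initial-normalized fluorescence between seconds 10 and 20 after thallium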
HEK counter2: counter-screen for KCC2 modulators: effect in parental HEK293 cells | shares compounds with KCC2 mod | thallium flux FluoZin-2 fluorescence slope | thallium flux slope at 10 µM | hit rate 33% among 3,700;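 active = thallium flux slope above the same plate's solvent-control mean plus 3 SD in both duplicate wells; inconclusive = duplicate wells that disagreed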;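 note: run without ouabain in cells lacking the KCC2 cotransporter; slope of fluorescence scaled to its starting value between 10 and 20 s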
* marks the source's active call; other numbers are inactive results; i = inactive; u = inconclusive; x = no result given.

SMILES	CHT allo act	KCC2 mod	CHT inh	Rad51 HR inh	KCC2 sec1	KCC2 bumet counter	KCC2 secondary2	HEK293 Tl flux	KCC2 retest ouab	HEK counter2
CCCNc1c(NS(=O)(=O)c2c(F)c(F)c(F)c(F)c2F)c(=O)oc2ccccc12	i	x	i	x	x	x	x	x	x	x
O=C(CCc1ccccn1)N1CCCC(N2CCN(c3cccc(C(F)(F)F)c3)CC2)C1 (stereo not drawn)	i	x	i	x	x	x	x	x	x	x
N#C/C(=C(O)\C=C\c1ccccc1)c1nc2ccccc2[nH]1	i	6.63*	i	21.3	0.00579	0.0049	u	0.00762	0.0191	0.0104
c1ccc2c(N3CCCCC3)ncnc2c1	i	-0.22	i	-3.0	x	x	x	x	x	x
CC(=O)Nc1ccc(OCC(O)CNC2CCCC2)cc1 (stereo not drawn)	i	x	i	x	0.00771	u	0.0292	u	0.0181	0.0108
CC1CN(C(=O)c2ccn(C)n2)CC(C)O1 (stereo not drawn)	i	0.668	i	x	x	x	x	x	x	x
O=C(/C=C/c1ccccc1)CC(=O)c1ccccc1O	i	6.81*	i	-34.3	0.00536	0.0111*	0.0306	0.0126*	u	0.0152*
COc1cccc(/C=C/C(=O)c2cccc([N+](=O)[O-])c2)c1OC	i	0.399	i	80.3*	x	x	x	x	x	x
Cc1ccc(C(=O)CSc2ncnc3sc4c(c23)CCCC4)cc1	i	5.33*	i	2.8	0.0138*	0.0331*	0.0324	0.0258*	0.0304*	u
CC/C(=C\c1oc2cc3ccccc3cc2[n+]1CC)Nc1ccccc1	i	x	i	x	x	x	x	x	x	x
COC(=O)C(Cc1c[nH]c2ccccc12)N1CCS(=O)(=O)CC1 (stereo not drawn)	i	0.0859	i	17.9	x	x	x	x	x	x
O=C(NNC(=O)c1ccccc1Cl)c1ccccc1Cl	i	0.159	i	-12.8	x	x	x	x	x	x
O=C(NC(=S)NCC1CCCO1)c1ccc(Br)o1 (stereo not drawn)	i	50.7*	i	-2.1	0.00813	0.0493*	0.0447*	0.0374*	0.0435*	0.032*
CCOc1cc2[nH]c(=S)n(CCOC)c(=O)c2cc1OCC	i	0.0141	i	3.9	x	x	x	x	x	x
Cc1scc(-c2n[nH]c(=S)n2C(C)c2ccccc2)c1C (stereo not drawn)	i	7.73*	i	0.0	0.00933	0.0403*	0.0278	0.0112*	u	u
O=[N+]([O-])c1ccc(C[n+]2ccccc2)cc1	i	x	i	x	x	x	x	x	x	x
O=c1c(O)c(-c2ccc3c(c2)OCO3)oc2ccccc12	i	x	i	-2.8	0.0318*	0.169*	0.0515*	0.103*	0.1*	0.0499*
O=C(Nc1ccccc1C(=O)N/N=C/c1ccco1)c1ccc(Cl)cc1	i	10.8*	i	x	0.00747	0.0369*	0.0343	0.0145*	0.0285*	0.0153*
Cc1cccc(CN2CCC(n3nccc3NC(=O)CCCc3ccccc3)CC2)n1	i	x	i	x	x	x	x	x	x	x
Cc1cc(=O)[nH]c2ccc(Cl)cc12	i	x	i	-2.7	0.00977	0.0052	0.0372	0.00437	0.0214	0.0109
c1ccc(OCc2nn3c(Cn4nnc5ccccc54)nnc3s2)cc1	i	-2.56*	i	-5.4	0.00722	0.00418	0.0266	0.00746	0.0152*	0.00993
Cc1nn(C(C)c2n[nH]c(=S)n2-c2cccc(Cl)c2)c(C)c1[N+](=O)[O-] (stereo not drawn)	i	-0.014	i	-8.4	x	x	x	x	x	x
CCCCNC(=O)[C@H]1C[C@H]1[C@@H](O)[C@H](CO)NC(=O)[C@H](Cc1ccccc1)NC(=O)OC(C)(C)C	i	x	i	x	x	x	x	x	x	x
Cc1ccc(-n2nc(C)cc2Nc2ncc(Cl)cc2Cl)cc1	i	0.00336	i	-4.7	x	x	x	x	x	x
CCCCNC(=S)N=Nc1c(O)[nH]c2ccccc12	i	25.1*	i	1.9	u	0.0494*	u	0.035*	0.0401*	0.0246*
SMILES	CHT allo act	KCC2 mod	CHT inh	Rad51 HR inh	KCC2 sec1	KCC2 bumet counter	KCC2 secondary2	HEK293 Tl flux	KCC2 retest ouab	HEK counter2
NC(=O)C1CCN(CC(=O)c2c[nH]c3ccc(F)cc23)CC1	i	1.01	i	-0.1	x	x	x	x	x	x
O=C(Nc1nnc(-c2ccccn2)o1)c1cccc(Cl)c1	i	10.8*	i	-5.9	0.00659	0.0152*	0.0375	0.0215*	0.0272*	0.0219*
Cc1cc(C)cc(NC(=S)NCc2cccs2)c1	i	-0.00368	i	0.5	x	x	x	x	x	x
N#Cc1nc(COc2ccccc2F)oc1NCc1ccc(F)cc1	i	x	i	-6.3	0.00592	0.00501	u	0.00749	u	0.0106
O=C(Nc1ccc2c(c1)Cc1ccccc1-2)c1ccco1	i	x	i	-8.3	u	0.0497*	0.0324	0.0229*	0.0282	0.0135*
CC(C)C(c1nnnn1Cc1ccc(F)cc1)N1CCN(C2CCCC2)CC1 (stereo not drawn)	i	-0.0211	i	6.0	x	x	x	x	x	x
CCOC(=O)N1CCN(C(=S)NC(=O)c2ccc(Br)cc2)CC1	i	17.5*	i	-1.9	0.0229*	0.0595*	0.0347	u	0.0247	0.0128*
Cc1cc(OC(=O)c2ccccc2C)c([N+](=O)[O-])c(=O)[nH]1	i	x	i	x	x	x	x	x	x	x
Cc1ccc2c(Cl)cc(Cl)c(OCC(=O)Nc3ccc(C)c(S(=O)(=O)N(C)C)c3)c2n1	i	4.59*	i	-10.5	0.00992	0.0168*	0.0335	0.0157*	0.0244*	0.0121
CCCCn1nnnc1SCC(=O)NCc1ccco1	i	4.49*	i	x	0.00862	0.00671	0.0311	0.00726	0.0205	u
CCn1c(NN)nc2sc3c(c2c1=O)CCC3	i	6.02*	i	-9.2	0.014*	0.0192*	0.0347	0.0178*	0.0304*	u
COc1ccc(OC)c(/C=C2\SC(=S)N(NS(=O)(=O)c3ccc(C)cc3)C2=O)c1	i	x	i	x	x	x	x	x	x	x
CC(=O)NC(C)(CC(=O)c1ccccc1)c1ccccc1 (stereo not drawn)	i	x	i	x	x	x	x	x	x	x
COc1ccc(Cn2c(C)ccc2C)cc1	i	0.00269	i	-4.8	x	x	x	x	x	x

Compound activity: PubChem, several laboratories
